# KCNK3 inh: human KCNK3 channel inhibition, primary screen. CHO-KCNK3 thallium flux, FluxOR fluorescence; active compounds read low. B-score at 10 µM. 340,000 compounds, 0.84% hits. AID 602410;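 active = B-score under library mean minus 4 SD, starting fluorescence ratio at most library mean plus 5 SD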;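 also: more negative B-score means stronger inhibition of thallium flux through KCNK3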
# Target sequence (O14649 whole entry, looked up): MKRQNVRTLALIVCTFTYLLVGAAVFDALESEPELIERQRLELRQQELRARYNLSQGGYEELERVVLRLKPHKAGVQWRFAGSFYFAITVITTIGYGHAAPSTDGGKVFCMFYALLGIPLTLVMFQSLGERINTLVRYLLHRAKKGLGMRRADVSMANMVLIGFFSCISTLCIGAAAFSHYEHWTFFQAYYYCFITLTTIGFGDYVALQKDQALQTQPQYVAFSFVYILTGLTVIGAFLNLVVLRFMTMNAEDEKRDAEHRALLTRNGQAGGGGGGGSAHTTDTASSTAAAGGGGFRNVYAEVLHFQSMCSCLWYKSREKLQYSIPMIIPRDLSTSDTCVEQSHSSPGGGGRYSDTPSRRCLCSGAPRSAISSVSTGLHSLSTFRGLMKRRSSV
# hERG rescue: hERG (human) protection from proarrhythmic block | CHO-hERG, FluxOR thallium flux, dofetilide IC70 present | 310,000 compounds, 0.51% hits | AID 1511 | Q12809 | activation (rescue from dofetilide block), less the hit threshold, % at 10 µM;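 active = activation above the mean of controls blocked by dofetilide plus 5 SD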;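 also: thallium influx through hERG after potassium depolarization seen as dye fluorescence rise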
# KCNQ1 act: potentiators or activators of human KCNQ1 potassium channel. P51787. CHO-K1 KCNQ1, thallium flux FluxOR fluorescence; active compounds read high. B-score at 10 µM. 310,000 compounds, 0.35% hits. AID 2648;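 active = fluorescence ratio B-score, a plate-corrected score, at least three library SD, with initial intensity B-score within 5 SD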
#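 Schedule – 37 °C overnight plating, 90-min dark dye load, 20-min compound pretreatment · System – stable KCNQ1 CHO-K1 line · Probe or stimulus – thallium- and potassium-containing depolarizing buffer · Measured by – kinetic FluxOR fluorescence, 10 s baseline plus 110 s post-stimulus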
# KCNQ1 inh: human KCNQ1 channel inhibition. CHO-K1 KCNQ1, FluxOR thallium flux fluorescence; active compounds read high. B-score at 10 µM. 310,000 compounds, 1.3% hits;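 active = compounds whose thallium flux B-score, printed positive for inhibition, exceeds three library SD while starting fluorescence stays within three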;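 also: channel opened by potassium depolarization with thallium stimulus after 20 min compound exposure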
# KCNK9 block: inhibitors of human KCNK9 two-pore domain potassium channel | Q9NPC2 | HEK293 KCNK9, FluxOR thallium flux fluorescence; active compounds read low | B-score at 10 µM | 310,000 compounds, 1.2% hits;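 active = ratio B-score over 3 SD below the library mean, with starting fluorescence within 5 SD of its mean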;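 also: negative B-score means less thallium flux so channel inhibition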
# PHOSPHO1 block: inhibitors of human PHOSPHO1 phosphatase. inhibition, % at 13.3 µM. 290,000 compounds, 1.1% hits. recombinant PHOSPHO1, absorbance phosphatase assay. Q8TCT1; in the data active = inhibition above about 60%
# KCNK3 inh conf: confirmation of human KCNK3 two-pore domain potassium channel inhibitors; shares compounds with KCNK3 inh; CHO-KCNK3 thallium flux, FluxOR fluorescence; 0% buffer, 100% carvedilol maximal block; ratio percent of control, % at 10 µM; 2,400 compounds, 99% hits; AID 651638;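 active = ratio percent of control, averaged over triplicates, above buffer control mean plus 5 SD, cut at about 64% in these data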;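 also: ratio is the fluorescence rise from min to max over baseline after thallium stimulus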
# KCNK3 noninduced: KCNK3 inhibitor counter-screen hit in non-induced cells; shares compounds with KCNK3 inh; thallium flux ratio (lower = more inhibition) at 10 µM; 2,400 compounds, 40% hits; non-induced KCNK3 parental cells, FluxOR thallium flux; active compounds read low;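 active = thallium flux ratio, averaged over three wells, more than 5 SD below the buffer control mean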;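 also: host cells are CHO cells without KCNK3 induction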
# A number is an active result; . = inactive; / = no result given. Compounds with a hit are over-represented: about 4% of the library has one in this group of screens.
SMILES,KCNK3 inh,hERG rescue,KCNQ1 act,KCNQ1 inh,KCNK9 block,PHOSPHO1 block,KCNK3 inh conf,KCNK3 noninduced
CCCN1C(=S)c2ccccc2C1c1ccccc1 (configuration not stated),-11,.,.,.,.,.,121,0.15
CC(=O)Oc1ccc(C(=O)Nc2cccc(-c3nnc(-c4ccco4)o3)c2)cc1,-9.3,.,.,.,.,.,85,.
CCC(C)NC(=O)Cc1ccc(-c2ccccc2)cc1 (configuration not stated),.,.,.,.,.,.,/,/
COc1ccc(Cl)cc1NC(=O)CN(C)C(=O)c1cc(-c2ccncc2)nc2ccccc12,-9.2,.,.,.,.,/,120,0.14
Cc1ccsc1CN(C)C(=O)c1ccc(Oc2ccccc2)cc1,-9.9,.,.,.,-7.5,.,113,.
CC(C)NC(=O)/C(=C/c1cn(-c2ccccc2)nc1-c1cccc([N+](=O)[O-])c1)NC(=O)c1ccccc1,.,.,.,.,.,.,/,/
N#Cc1cnn(-c2ccc(F)cc2)c1N,.,.,.,.,.,.,/,/
CCc1c(C(=O)Nc2ccccc2)c(C)[nH]c(=S)c1C#N,.,.,.,.,.,.,/,/
COc1cccc(NC(=S)N(CCCN2CCOCC2)C(C)c2cc3cccc(OC)c3o2)c1 (configuration not stated),.,.,.,.,.,.,/,/
COC(=O)c1ccc2c(c1)N(C)C(=O)CS2,.,.,.,.,.,.,/,/
O=C(CSc1nc2ccccc2[nH]1)N/N=C/c1ccco1,.,.,.,.,.,.,/,/
COc1cc(/C=N/N=C2/NC(=O)C(CC(=O)O)S2)ccc1OCc1ccc(Cl)cc1 (configuration not stated),.,.,.,.,.,.,/,/
O=C(NC1CC1)c1cccc(NC(=O)c2cn3ccccc3n2)c1,-12,/,/,/,/,/,60,.
O=C(Nc1cccc(-c2nnc(-c3ccccc3)o2)c1)C1CC1,-9.8,.,.,.,.,.,112,.
CSc1ccc(CN(C)C(=O)C(c2ccccc2)c2ccccc2)cc1,-10,.,.,.,.,.,126,0.13
Cc1noc(C)c1COc1ccccc1C(=O)NC1CCC(C)CC1 (configuration not stated),-10,.,.,.,.,.,106,.
Cc1[nH]n(-c2ccccc2)c(=O)c1C(C[N+](=O)[O-])c1ccccc1Cl (configuration not stated),.,.,.,.,.,.,/,/
Cc1ccc(CSc2nnc(SCC(=O)N/N=C/c3c(C)nn(-c4ccccc4)c3C)s2)cc1,.,.,.,.,.,.,/,/
CCOC(=O)c1ccccc1NC(=O)c1ccc2c(SCC(=O)O)c3c(nc2c1)CCCC3,-9.7,.,.,.,.,.,123,.
COc1ccc2nc(SCC(=O)c3ccco3)[nH]c2c1,.,.,.,.,.,.,/,/
CCOc1cccc(C(=O)Nc2cccc(-c3nnc(-c4ccccc4)o3)c2)c1,-11,.,.,.,.,.,121,0.14
O=C(C[n+]1cc(-c2ccc(Cl)cc2)n2c1CCCCC2)c1ccccc1,.,.,.,.,.,.,/,/
CC(=O)c1ccc(OCc2cc(C(=O)N3CC[C@@H]4CCCC[C@H]4C3)no2)cc1,.,.,.,.,.,.,/,/
CC(Nc1nc(-c2cccnc2)nc2ccccc12)c1ccc(F)cc1 (configuration not stated),-17,.,.,8,-7.9,.,125,.
CCc1ccccc1Nc1ncnc2ccccc12,.,.,.,.,.,.,/,/
CCN1CCN(C(=O)c2cc3nc(-c4ccccc4)cc(C(F)(F)F)n3n2)CC1,-8.7,.,.,.,.,.,.,.
C[C@H](NC(=O)c1nc[nH]c1C(=O)N[C@H](C)c1ccccc1)C(=O)OC(C)(C)C,.,.,.,.,.,.,/,/
Cc1ccc(C(C)C)cc1OCC(=O)N1CCN(C(=O)c2ccco2)CC1,.,.,.,.,.,/,/,/

# Source: PubChem BioAssay (several laboratories)
